ChEMBL document CHEMBL1141523, “A new Heck reaction modification using ketone Mannich bases as enone precursors: parallel synthesis of anti-leishmanial chalcones” (Bioorg Med Chem Lett, 2008)

What was measured:
Leishmania donovani [1] = assay: Antileishmanial activity against axenic Leishmania donovani amastigotes at 15 uM by Alamar Blue assay; type: functional
Summary of the method: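 L. donovani axenic amastigotes (5.0 × 10^5 cells/ml) were added to an equal volume of compound made up at twice the final concentration in complete amastigote medium with 1% DMSO, giving a 15 µM single-concentration screen. Plates were incubated 24 h at 37 °C in 5% CO2, then alamarBlue was added for 24 h more. Fluorescence was read at ex 544 nm, em 590 nm. Medium ± DMSO served as 0% inhibition, with triplicate wells.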

THP-1 = assay: Cytotoxicity against human THP1 cells at 1 uM after 48 hrs by Alamar Blue assay; type: cell-based; conditions: thp-1, 48 h
Summary of the method: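 THP-1 macrophages in complete RPMI-1640 (8 × 10^5 cells/ml) were added to an equal volume of compound, stated as 2 µM in complete medium with 1% DMSO. Triplicate wells were incubated 48 h at 37 °C in 5% CO2. AlamarBlue was then added for 3 h and fluorescence was read. Medium with and without DMSO served as 0% inhibition controls.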

Leishmania donovani [2] = assay: Antileishmanial activity against axenic Leishmania donovani amastigotes by Alamar Blue assay; type: functional, organism-based
Summary of the method: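 Dose-response GI50 (50% growth inhibition) was run on axenic L. donovani amastigotes (5.0 × 10^5 cells/ml) mixed 1:1 with compound at twice the final concentration in amastigote medium with 1% DMSO. Incubation was 24 h at 37 °C in 5% CO2, plus 24 h with alamarBlue, then fluorescence at 544/590 nm. Medium ± DMSO was taken as 0% inhibition. Triplicate wells were used, with duplicate or single experiments ± standard error.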

Leishmania donovani [3] = assay: Antileishmanial activity against axenic Leishmania donovani amastigotes at 1 uM by Alamar Blue assay; type: functional

Structure (SMILES)	inhibition at 15 µM (Leishmania donovani [1])	Activity (THP-1)	GI50 (Leishmania donovani [2])	inhibition at 1 µM (Leishmania donovani [3])	IC50 (Leishmania donovani [2]; in the assay text read “by tetrazolium dye-based assay” for “by Alamar Blue assay”)
O=C(/C=C/c1ccc(NC(=O)c2ccccc2)cc1)c1cccnc1	98.7%	0%	2.5 µM		
O=C(Nc1ccc(/C=C/C(=O)c2cccs2)cc1)c1ccccc1	95.3%	6%	5.5 µM		
O=C(Nc1ccc(/C=C/C(=O)c2ccco2)cc1)c1ccccc1	92.4%	0%	6 µM		
O=C(/C=C/c1ccc(NC(=O)c2ccccc2)cc1)c1ccccc1	91.6%	37%	7.6 µM		
COc1ccc(C(=O)/C=C/c2ccc(NC(C)=O)cc2)cc1	54.7%				
CC(=O)c1ccc(/C=C/C(=O)c2ccccc2)cc1	93.6%	45.7%	5.6 µM		
COc1ccc(C(=O)/C=C/c2ccc(Oc3ccccc3)nc2)cc1	42%				
O=C(/C=C/c1ccc(Oc2ccccc2)nc1)c1ccccc1	63.7%				
O=C(/C=C/c1ccc(NC(=O)c2ccccc2)cc1)c1ccc(Cl)cc1	59.8%				
COc1ccc(C(=O)/C=C/c2ccc(NC(=O)c3ccccc3)cc2)cc1	2.1%				
C[C@@H]1[C@H](O)[C@@H](C)/C=C/C=C/C=C/C=C/C=C/C=C/C=C/[C@H](O[C@@H]2O[C@H](C)[C@@H](O)[C@H](N)[C@@H]2O)C[C@@H]2O[C@](O)(C[C@@H](O)C[C@@H](O)[C@H](O)CC[C@@H](O)C[C@@H](O)CC(=O)O[C@H]1C)C[C@H](O)[C@H]2C(=O)O [AMPHOTERICIN B]	99%			> 90%	
COc1ccc(C(=O)/C=C/c2cccc3ccccc23)cc1	51%				> 200 µM
